An excerpt weighted towards active compounds, which were near 1.2% of everything screened.
G6PDH CS – L. mesenteroides G6PDH inhibition counter-screen; Purified L. mesenteroides G6PDH, diaphorase/resazurin coupled fluorescence, 45 min; inhibition, % at 5 µM; 0.12% of 200,000 active; in the data active = inhibition above about 50%
PfGluPho inh – PfG6PD (Plasmodium falciparum) enzyme inhibition; inhibition, % at 20 µM; PfGluPho enzyme, NADPH resazurin-diaphorase fluorescence; AID 504690; 0.78% of 350,000 active;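 active = inhibition reaching at least a set limit at 20 µM in the primary screen, cut at about 59% in these data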
HKDC1 inhibitor – HKDC1 (human) hexokinase inhibition | AID 493160 | recombinant HKDC1, G6PDH/diaphorase resazurin coupled fluorescence | inhibition, % at 20 µM | 0.16% of 340,000 active | Q2TB90;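 active = inhibition above about 35% when tested at 20 µM, limit read from the data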
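Test system: Recombinant HKDC1 (HK5) hexokinase enzyme, produced in-house | Input: HKDC1 at 5 µg/mL | Buffer or medium: Tris pH 8.0 buffer with MgCl2, Tween-20, BSA, BME | Schedule: 90 min reaction incubation at room temperature, dark | Technique: Resazurin-to-resorufin fluorescence via G6PDH and diaphorase coupling, 525/613 nm | Controls: DMSO wells with and without enzyme mix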
Diaphorase inh – counter-screen for diaphorase-based assays: diaphorase inhibitors and chemical oxidizers; diaphorase resazurin-to-resorufin fluorescence, NADH, 16 min; bacterial (C. kluyveri) enzyme, not human; inhibition, % at 20 µM; 0.69% of 190,000 active; AID 1217;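 active = primary screen inhibition at 20 µM above a set limit, cut at about 50% in these data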
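Benchmarks: positive control wells lacking NADH, neutral wells with DMSO only. System: bacterial diaphorase enzyme (C. kluyveri). Input: 0.14 U/mL diaphorase, enzyme working solution. Detection: resorufin fluorescence, excitation 544 nm, emission 590 nm. Times: 16-min room-temperature incubation before reading.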
Large screens that a line does not name were inactive.

COc1ccc(/C=C2\SC(c3ccc(C)cc3)=NC2=O)cc1OC	none
O=c1c2oc3ccccc3c2[nH]c(=S)n1-c1ccc(F)cc1	Diaphorase inh 59
CC1CCCCC1NC(=O)c1cccc(S(=O)(=O)N2CCN(Cc3ccccc3)CC2)c1 (centres undefined)	none (no result: G6PDH CS, Diaphorase inh)
O=C(C#Cc1ccccc1)c1cccc([N+](=O)[O-])c1	HKDC1 inhibitor 37
CCN(C(=O)c1coc(=O)c(Br)c1)c1ccc2c(c1)OCO2	Diaphorase inh 66.3
CCN(CC)S(=O)(=O)c1ccc2oc(Nc3ccc(OC)cc3)nc2c1	none (no result: G6PDH CS, Diaphorase inh)
COC(=O)c1ccc(NC(=O)CSc2nncn2-c2ccccn2)cc1	none (no result: G6PDH CS, Diaphorase inh)
Oc1ccc2ccccc2c1CNc1cnc2ccccc2c1	Diaphorase inh 60
CCN(CC(=O)Nc1c(F)cccc1F)C(=O)c1cccc(S(=O)(=O)N2CCCc3ccccc32)c1	none (no result: G6PDH CS, Diaphorase inh)
O=C1CCCC2=C1C(c1ccco1)Nc1ccc(C(=O)c3ccccc3)cc1N2 (centres undefined)	Diaphorase inh 68
Cn1cnnc1SCCNS(=O)(=O)c1cccc([N+](=O)[O-])c1	none (no result: G6PDH CS, Diaphorase inh)
CCN(CC)C(=O)C1=C(C)N(CCCN2CCCC2=O)C(=O)C(CC(=O)NCc2ccco2)C1 (centres undefined)	none (no result: G6PDH CS, HKDC1 inhibitor, Diaphorase inh)
Cc1ccc(S(=O)(=O)N2CCN=C2SC(C)c2ccccc2)cc1 (centres undefined)	none (no result: G6PDH CS, Diaphorase inh)
CC(C)(C)c1cc(CNC(=O)C2CCC(=O)N(Cc3ccccc3F)C2)[nH]n1 (centres undefined)	none (no result: G6PDH CS, HKDC1 inhibitor, Diaphorase inh)
NC(=S)NN=C1c2cc(Cl)ccc2-c2c1cc(Cl)cc2[N+](=O)[O-]	none (no result: G6PDH CS, Diaphorase inh)
CCCC[n+]1ccn(C2=C([O-])c3ccccc3C(=O)/C2=N\S(=O)(=O)c2ccc(Br)cc2)c1	none
CCOC(=O)c1c(C)oc2c1c1c(c3ccccc32)OCN(Cc2cccnc2)C1	Diaphorase inh 53
O=S(=O)(c1ccc2oc(=S)[nH]c2c1)N1CCCCC1	none (no result: G6PDH CS, Diaphorase inh)
CC(/C=N/n1c(-c2ccco2)n[nH]c1=S)=C\c1ccccc1	Diaphorase inh 50
Cc1c(C(=O)Nc2ccccc2)c2ccc(C(F)(F)F)cc2n1O	none (no result: G6PDH CS, Diaphorase inh)
O=C(CSc1nc2ccccc2s1)Nc1cc(C(=O)O)cc(C(=O)O)c1	Diaphorase inh 62
COc1ccc([C@H]2CC(=O)C=C(c3cc4ccccc4c4ccccc34)C2)cc1	none (no result: G6PDH CS, Diaphorase inh)
Cc1ccc(Nc2nc3ccccc3s2)c(C)c1	none
CCN1CCN(CCCNC(=O)c2ccccc2NC(=O)C2=C(C)OCCS2)CC1	none (no result: G6PDH CS, Diaphorase inh)
Cc1cc(C)n2c(SC/C(O)=C(\C#N)c3nc4ccccc4[nH]3)nnc2n1	Diaphorase inh 53
COc1cc(OC)cc(C(=O)N(CCCN2C(=O)c3cccc4cccc(c34)C2=O)c2cccc(OC)c2)c1	Diaphorase inh 53
O=S(=O)(c1ccc(Cl)cc1)N1CCN=C1SCc1cccc(Cl)c1	none
CN=c1scc(-c2ccco2)n1/N=C/c1ccc(O)c(O)c1	Diaphorase inh 51
COc1cc2c(cc1OC)CN(Cc1cc(OC)c(O)c(OC)c1)CC2	G6PDH CS 53
CC(=O)N(Cc1ccc(F)cc1)C1=C(NCCc2ccccc2)C(=O)c2ccccc2C1=O	G6PDH CS 50
COc1ccc(C(=O)NNC(=S)NC(=O)c2cccnc2)cc1	none
CC1(C)Cc2c(sc(NC(=S)NC(=O)c3ccccc3)c2C(=O)O)CO1	Diaphorase inh 78
O=C(C1CC(=O)N(c2ccc(F)c(Cl)c2)C1)N1CCOCC1 (centres undefined)	none (no result: G6PDH CS, HKDC1 inhibitor, Diaphorase inh)
Cc1cc(C)c2c(=O)n(CC(=O)NCCCN3CCOCC3)sc2n1	PfGluPho inh 70.3
COc1ccc2c(c1)OC[C@H]1[C@H]2N2C(=O)[C@H](C)NC(=O)[C@@]2(C)[C@H]1c1ccccc1	none (no result: G6PDH CS, Diaphorase inh)
Brc1cccc(OCCCNC2CCCC2)c1	none (no result: G6PDH CS, Diaphorase inh)
CCCSc1cc(NCCOC(=O)CCC)c([N+](=O)[O-])c2nonc12	Diaphorase inh 51
COc1ccc(S(=O)(=O)Nc2ccccc2)cc1	none (no result: G6PDH CS, Diaphorase inh)
COc1ccc(-c2nc(-c3ccccc3)c(-c3cc([N+](=O)[O-])ccc3C)[nH]2)cc1O	none
CCOc1ccc2nc(SCC(=O)NCc3ccc(S(N)(=O)=O)cc3)[nH]c2c1	none (no result: G6PDH CS, Diaphorase inh)
N=C1/C(=C\c2ccc(SCc3ccco3)o2)C(=O)N=C2SC=NN12	Diaphorase inh 54.1
COc1cccc(OC)c1-c1nn2c(-c3cc(-c4ccccc4)n[nH]3)nnc2s1	HKDC1 inhibitor 43.8
c1ccc2c3c(cc(N4CCOCC4)c2c1)OC1(N2CCOCC2)CCCCC1O3 (centres undefined)	G6PDH CS 50.4
CC(=O)Nc1ccc(N(C(=O)Cn2nnc3ccccc32)C(C(=O)NC2CCCC2)c2ccc(O)c(O)c2)cc1 (centres undefined)	Diaphorase inh 55.9
O=C(O)c1ccc(N=Nc2c(O)[nH]c3ccc(Br)cc23)cc1	none (no result: G6PDH CS, Diaphorase inh)
O=[N+]([O-])c1ccccc1/C=C/C=N/n1c(-c2ccco2)n[nH]c1=S	Diaphorase inh 81
